# Measured values from PMC6038876 (Drug Design, Development and Therapy, 2018).
# Legend:
# [1] = Kinetic solubility study of SNMSDs and EDR in SIF pH 6.8; format: physicochemical
# [2] = In vitro dissolution study; format: physicochemical
# Method in brief: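 USP type II (paddle) apparatus at 37°C and 50 rpm, with 900 mL of SGF (pH 1.2) or SIF (pH 6.8). Samples were taken at 5, 15, 30, 45, 60, 90 and 120 min, with media replaced, then passed through a 0.45 µm filter and diluted with mobile phase as needed. They were quantified by HPLC-UV at 240 nm (water:methanol:acetic acid 100:100:1, 1 mL/min). Release data were fitted to zero-order, first-order, Higuchi, Hixson–Crowell and Korsmeyer–Peppas models. f1 and f2 were calculated comparing the unformulated and formulated drug profiles.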
# [3] = pH 8–10; cited from earlier work
# [4] = cited from earlier work
# [5] = tested on: P-glycoprotein (Pgp); conditions: cited from earlier work
# [6] = tested on: UGT enzymes; conditions: cited from earlier work
# [7] = Solubility of EDR, PM and NEF in simulated body fluids and water
# [8] = tested on: glucuronidation of EDR in rat liver microsomes; assay: Microsomal incubation assay of EDR glucuronidation; format: in vitro ADME; conditions: SOL 1%
# [9] = Miscibility study: solubility of EDR in polymeric carrier solutions; conditions: 10% (w/v) polymer in water
# [10] = dissolution profiles in SGF vs SIF
molecule,measurement,setting,value
"CC1=NN(c2ccccc2)C(=O)C1 [EDR, 3-methyl-1-phenyl-2-pyrazolin-5-one]",solubility,[1],2290 ± 320 µg/mL
same,release kinetic model followed,[2]; SGF,Hixson–Crowell
same,release kinetics: First order,[2]; SGF,0.834
same,release kinetics: Higuchi matrix,[2]; SGF,0.8501
same,release kinetics: Hixson–Crowell,[2]; SGF,0.9216
same,release kinetics: Korsmeyer–Peppas,[2]; SGF,0.8636
same,release kinetics: Zero order,[2]; SGF,0.6077
same,release / dissolution in SGF,"[2]; SGF (pH 1.2), within 15 min",100%
same,release kinetic model followed,[2]; SIF,Korsmeyer–Peppas
same,release kinetics: First order,[2]; SIF,0.9609
same,release kinetics: Higuchi matrix,[2]; SIF,0.97
same,release kinetics: Hixson–Crowell,[2]; SIF,0.9718
same,release kinetics: Korsmeyer–Peppas,[2]; SIF,0.9895
same,release kinetics: Zero order,[2]; SIF,0.7947
same,release mechanism,[2]; SIF,anomalous transport (non-Fickian)
same,release in SIF,"[2]; SIF (pH 6.8), in 120 min",85%
same,f1 value (dissimilarity factor),[2]; [10],26
same,f2 value (similarity factor),[2]; [10],14
same,dissolution,[2]; within 15 min in the 900 mL of dissolution media,100%
same,degradation at alkaline conditions,[3],dramatic degradation
same,solubility in SGF,[4],8260 ± 1420 µg/mL
same,substrate of P-glycoprotein (Pgp),[5],substrate
same,substrate of UGT enzymes,[6],substrate
same,solubility in SGF (pH 1.2) compared to solubility in water,[7]; SGF pH 1.2,4.46 fold
same,solubility in SIF compared to solubility in water,[7]; SIF pH 6.8 and 7.4,insignificant difference
CC1(C)C2CCC1(C)C(O)C2 (stereo not drawn) [borneol],inhibitory effect on glucuronidation of EDR,[8],37.56%
hydroxypropyl-β-cyclodextrin [HP-β-CD],improvement in the aqueous solubility of EDR,[9],3.49 fold
